Structures are written as SMILES. Starred links: 1 amine or outer side, 2 acyl side, 3 side chain; linkers in the order of their positions; H or OH if unused. Non-standard residues stand in square brackets, D forms with d. Residues, ends and D or L forms follow the SMILES beside them. *: point of attachment. Ahppa(3S,4S) = O=C(C[C@H](O)[C@H](Cc1ccccc1)N[*:1])[*:2]; Sta = CC(C)C[C@H](N)[C@@H](O)CC(=O)O; Isobutyryl = CC(C)C(=O)*; Propionyl = CCC(=O)*

The target of assay [1] is Cathepsin B (Bos taurus, UniProt P07688). The assay can be described thus: Inhibition of bovine spleen cathepsin B using Z-Arg-Arg-AMC as substrate after 30 mins by fluorescence assay. A digest of the protocol:
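Enzyme stock 1 unit/mL in 50 mM MES pH 6.0 with 0.1% Brij-35, diluted 100-fold in the same buffer before use. Test sample was mixed with diluted enzyme and 25 μM Z-Arg-Arg-AMC (substrate solution in DMSO, pre-mixing level) and incubated 37 °C for 30 min. Released AMC was read by fluorescence, excitation 345 nm, emission 440 nm.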

Assay [2] is described as follows: Inhibition of porcine gastric mucosa pepsin using MOCAc-Ala-Pro-Ala-Lys-Phe-Phe-Arg-Leu-Lys (Dnp)-NH2 as substrate after 20 mins by fluorescence assay. Set-up: species or system Sus scrofa. The method, boiled down: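 Test solution in MeOH was diluted into 0.1 M ammonium formate buffer pH 3.0. Pepsin solution (1 μg/mL in the buffer) was added, then 10 μM fluorogenic substrate solution (pre-mixing level). The mixture was incubated 30 °C for 20 min. Released MOCAc-Ala-Pro-Ala-Lys-Phe was read by fluorescence, excitation 328 nm, emission 393 nm.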

On to `CC(=O)N[C@H](C(=O)N[C@H](C(=O)N[C@@H](CC(C)C)[C@@H](O)CC(=O)N[C@@H](C)C(=O)N[C@@H](Cc1ccccc1)[C@@H](O)CC(=O)O)C(C)C)C(C)C` (Ac-VV[Sta]A-{Ahppa(3S,4S)}), for which the IC50 (as a rule, the concentration needed to halve the response being measured) in assay [1] worked out at 15 µM; in assay [2], 0.011 µM.

On to `CC(C)C[C@H](NC(=O)[C@@H](NC(=O)[C@@H](NC(=O)C(C)C)C(C)C)C(C)C)[C@@H](O)CC(=O)N[C@@H](C)C(=O)N[C@@H](Cc1ccccc1)[C@@H](O)CC(=O)O` (Isobutyryl-VV[Sta]A-{Ahppa(3S,4S)}), for which the IC50 in assay [1] came to 26 µM.

`CC(C)C[C@H](NC(=O)[C@H](C)NC(=O)C[C@H](O)[C@H](CC(C)C)NC(=O)[C@@H](NC(=O)[C@@H](NC(=O)C(C)C)C(C)C)C(C)C)[C@@H](O)CC(=O)O` (Isobutyryl-VV[Sta]A[Sta]-OH): half-maximal inhibition in assay [1] (IC50) was put at 29 µM.

In the case of `CCC(=O)N[C@H](C(=O)N[C@H](C(=O)N[C@@H](CC(C)C)[C@@H](O)CC(=O)N[C@@H](C)C(=O)N[C@@H](Cc1ccccc1)[C@@H](O)CC(=O)O)C(C)C)C(C)C` (Propionyl-VV[Sta]A-{Ahppa(3S,4S)}), the IC50 in assay [1] is 25 µM; in assay [2], 0.05 µM.

As for `CCC(=O)N[C@H](C(=O)N[C@H](C(=O)N[C@@H](CC(C)C)[C@@H](O)CC(=O)N[C@@H](C)C(=O)N[C@@H](CC(C)C)[C@@H](O)CC(=O)O)C(C)C)C(C)C` (Propionyl-VV[Sta]A[Sta]-OH), the IC50 worked out at 10 µM in assay [1] and 0.018 µM in assay [2].

As to `CC(=O)N[C@H](C(=O)N[C@H](C(=O)N[C@@H](CC(C)C)[C@@H](O)CC(=O)N[C@@H](C)C(=O)N[C@@H](CC(C)C)[C@@H](O)CC(=O)O)C(C)C)C(C)C` [ACETYLPEPSTATIN], the IC50 was found to be 17 µM in assay [1] and 0.011 µM in assay [2].
